High-throughput results: PubChem BioAssay, Broad Institute
Only a sample is shown.
PGC1a Ac signal – raises PGC1a acetylation signal in U2OS cells | 350,000 compounds, 0.21% hits | activation, % at 15.6 µM | AID 651723 | U2OS PGC1a acetylation AlphaScreen, overnight;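 active = every replicate reaching activation of at least 50%, whatever the mean replicate activation; inconclusive = replicates that disagree or another doubt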;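 note: hits raise the AlphaScreen acetylation signal above neutral controls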
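System: flag-PGC1a/GCN5 U2OS cells / Input: 7000 cells/well / Compound: single test concentration per compound / Incubation: overnight compound treatment, 37 °C / Technique: AlphaScreen on lysates with anti-acetyl-lysine antibody, acceptor and donor beads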
G6PC hep suppr – PGC-1a acetylation activators affecting G6PC expression in hepatocytes | shares compounds with PGC1a Ac signal | primary mouse hepatocytes, G6PC mRNA qPCR, forskolin | G6PC suppression (normalized activity, % of positive control; higher = more suppression), % at 26 µM | 240 tested, under 10 active | AID 743463;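 active = dose curves showing G6PC suppression whose half-maximal dose is at most twice the top valid dose; inconclusive = flat curves with moderate negative activity, or unreliable fits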;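 note: G6PC expression relative to GAPDH housekeeping gene as delta delta Ct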
PCK1 hep suppr – hepatocyte PCK1 expression change via PGC-1a acetylation activation; shares compounds with PGC1a Ac signal; 230 tested, under 10 active; primary mouse hepatocytes, PCK1 mRNA qPCR, forskolin-stimulated; AID 743465; PCK1 expression decrease, unspecified at 26 µM;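 active = compounds lowering PCK1 expression whose fitted half-maximal concentration is at most twice the top tested dose; inconclusive = flat fit with moderate opposite-direction effect, or poor fit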;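 note: higher delta delta Ct means lower PCK1 expression so positive values indicate hits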
PGC1a hep suppr – PGC-1a acetylation activators affecting PGC-1a expression in hepatocytes; primary mouse hepatocytes, PGC-1a mRNA qPCR, forskolin; top dose 26 µM; max activity (PGC-1a expression decrease), %; shares compounds with PGC1a Ac signal; 240 tested, under 10 active;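 active = compound lowering PGC-1a expression with fitted half-maximal concentration at most twice its top tested dose; inconclusive = flat curve with moderate opposite-direction effect, or poor fit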
Large screens that a line does not name were inactive (follow-up assays come after a bar, where shown).

Cc1nc2c(=O)n(C)c(=O)nc-2n(C)n1	none
Cc1ccc(CS(=O)(=O)CCC(=O)N2CCC3(CC2)OCCO3)cc1	none
COc1ccccc1OCC(=O)Nc1ccc(Cl)cc1C(=O)c1ccccc1	PGC1a Ac signal inconclusive | G6PC hep suppr inactive | PCK1 hep suppr inactive | PGC1a hep suppr inactive
CN1CCN(c2ccc([N+](=O)[O-])c3no[n+]([O-])c23)CC1	none
Cc1ccc(C[n+]2c(-c3ccc(C)cc3)cc(-c3ccc(C)cc3)cc2-c2ccc(C)cc2)cc1	none
C[C@H]1CCC/C=C/C2C[C@H](O)CC2[C@H](O)/C=C/C(=O)O1 (stereo not given in full)	none
Cc1ccc(OC(=O)N(C)C[C@H]2OCc3ccccc3-c3c(n(C)c4ccccc34)C(=O)N([C@H](C)CO)C[C@H]2C)cc1	PGC1a Ac signal 228.8 | G6PC hep suppr inactive | PCK1 hep suppr inactive | PGC1a hep suppr inactive
